According to ChEMBL document CHEMBL1123673, “Comparison of aminoglycoside antibiotics with respect to uptake and lethal activity in Escherichia coli” (J Med Chem, 1987):

Tests used:
[1] = (§1) Percent killing of the total Escherichia coli K12 (ATCC 25868) cells at the C50 concentration was determined.; type: ADME
Escherichia coli [2] = assay: Estimated rate of [3H]DHS uptake in Escherichia coli K12 (ATCC 25868); type: functional; parameters: unit not given here
How it was run: (§2)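 Cultures in tryptone-peptone broth at 37 °C with shaking, grown from OD600 ~0.05 to 0.20, then preexposed to antibiotic for 20 min at 37 °C. Cells pelleted, resuspended in equal volume fresh broth, pulsed 5.0 min at 37 °C with [3H]DHS (1.0 µCi/mL, 3.8 Ci/mmol). Samples filtered, washed with 0.1 M LiCl, scintillation counted. C50 = half-maximal rate estimated from dose-response curves.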

Escherichia coli [3] = assay: Concentration required for half maximum rate of enhanced [3H]DHS (Dihydrostreptomycin) uptake in Escherichia coli K12 (ATCC 25868)was estimated from dose-response curves; type: functional; how it was run: as §2
[4] = (§3) Lethal dose required to kill 90% of the Escherichia coli K12 (ATCC 25868) cell population; type: ADME
How it was run: (§4)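 E. coli K12 in tryptone-peptone broth at 37 °C, OD600 0.20, exposed 20 min at 37 °C to antibiotic; pellets resuspended to OD600 0.10–0.15 in TPB, serially diluted, plated on tryptone-peptone agar, colonies counted after overnight at 37 °C. Value is the concentration killing 90% of the population.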

Escherichia coli [5] = tested on: Escherichia coli;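 also: escherichia coli cells, read-out is the rate of enhanced [3H]DHS uptake, C50 being the level that yields half of the maximal rate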
Escherichia coli [6] = assay: Estimated rate of [3H]DHS (Dihydrostreptomycin) uptake in Escherichia coli K12 (ATCC 25868) [pmol/min (optical density unit)E-1] at the C50 was determined.; type: functional; how it was run: as §2
Escherichia coli [7] = assay: Estimated rate of [3H]DHS (Dihydrostreptomycin) uptake in Escherichia coli K12 (ATCC 25868) [pmol/min (optical density unit)E-1] at the C50 was determined.; OD means optical density; type: functional
How it was run: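 E. coli K12 grown in tryptone-peptone broth at 37 °C with shaking to OD600 0.20, preexposed 20 min at 37 °C to antibiotic across a dose range; cells pelleted, resuspended in TPB, given [3H]DHS (1.0 µCi/mL, 3.8 Ci/mmol) for 5.0 min at 37 °C; filtered, washed with 0.1 M LiCl, scintillation counted. Rate read at C50 (half-maximal induced rate) from dose-response curves.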

[8] = as §1; type: functional
[9] = as §3; type: functional; how it was run: as §4
Escherichia coli [10] = assay: Estimated rate of [3H]DHS (Dihydrostreptomycin) uptake in Escherichia coli K12 (ATCC 25868) [pmol/min (optical density unit)E-1] at the C50 was determined;OD means optical density; type: functional; how it was run: as §2
[11] = (§5) Percent killing of the total Escherichia coli K12 (ATCC 25868)cells at the C50 concentration was determined.; type: ADME
[12] = as §5; type: functional

Compound | Kill at C50 [1] | Uptake at C50 (Escherichia coli [2]) | LD90 [4] | C50 (Escherichia coli [5]) | further results
CNC1C(OC2OC(CO)C(N)C(O)C2O)OC2CC(NC(=O)C(O)CCN)C(OC3C(N)CC(N)C(O)C3O)OC2C1O (centres undefined) | 93% | 2.6 | 0.72 µM | – | C50 (Escherichia coli [3]): 0.84 µM
CNC1C(OC2OC(CO)C(N)C(O)C2O)OC2CC(NC(=O)CN)C(OC3C(N)CC(N)C(O)C3O)OC2C1O (centres undefined) | 53% | 3.3 | 0.83 µM | 0.45 µM | –
NCC1CCC(N)C(OC2C(N)CC(N)C(OC3OC(CO)C(O)C(N)C3O)C2O)O1 (centres undefined) | 74% | 8.1 | 0.89 µM | – | –
CNC1C(OC2OC(CO)C(N)C(O)C2O)OC2CC(N)C(OC3C(N)CC(NC(=O)CN)C(O)C3O)OC2C1O (centres undefined) | 94% | 2.1 | 0.84 µM | – | C50 (Escherichia coli [3]): 1.1 µM
NCC1OC(OC2C(N)CC(NC(=O)C3(O)CNC3)C(OC3OC(CO)C(O)C(N)C3O)C2O)C(N)CC1O (centres undefined) | 50% | 4.4 | 0.63 µM | 0.12 µM | –
COC1C(O)C(N)C(OC2OC([C@H](C)N)CCC2N)C(O)C1N(C)C(=O)CN (some centres undefined) | 93% | 5.6 | 0.7 µM | 0.86 µM | –
CNC1C(O)C(OC2C(N)CC(N)C(OC3OC(C(C)N)CCC3N)C2O)OCC1(C)O (centres undefined) | 98% | – | 0.14 µM | – | Uptake at C50 (Escherichia coli [6]): 6.5; C50 (Escherichia coli [3]): 0.26 µM
NC[C@H]1O[C@H](O[C@@H]2[C@@H](O)[C@H](O[C@@H]3[C@H](O)[C@H](N)C[C@@H](N)[C@H]3O[C@H]3O[C@@H](CO)[C@@H](O)C[C@@H]3N)O[C@@H]2CO)[C@@H](N)[C@@H](O[C@H]2O[C@H](CO)[C@@H](O)[C@H](O)[C@@H]2O)[C@@H]1O | 78% | 4.4 | 0.88 µM | 0.57 µM | –
NCC1OC(OC2C(N)CC(NC(=O)C3(O)CCNC3)C(OC3OC(CO)C(O)C(N)C3O)C2O)C(N)CC1O (centres undefined) | 65% | 4.4 | 0.31 µM | 0.12 µM | –
CNC1C(OC2OC(CO)C(N)C(O)C2O)OC2CC(N)C(OC3C(N)CC(NC(=O)C(O)CCN)C(O)C3O)OC2C1O (centres undefined) | 53% | 2.4 | 1.2 µM | – | C50 (Escherichia coli [3]): 0.39 µM
CN(C)[C@@H]1C(O)=C(C(N)=O)C(=O)[C@@]2(O)C(O)=C3C(=O)c4c(O)cccc4[C@@](C)(O)[C@H]3C[C@@H]12 | – | – | – | > 50 µM | –
CN1C(NC2OC(CO)C(OC(N)=O)C(O)C2NC(=O)CC(N)CCCN)=N[C@@H]2[C@H](O)CNC(=O)[C@H]21 (some centres undefined) | – | 4.1 | – | 0.1 µM | –
CN[C@@H]1[C@H](O)[C@H](NC)[C@H]2O[C@@]3(O)C(=O)C[C@@H](C)O[C@H]3O[C@@H]2[C@H]1O | – | – | – | > 10 µM | –
CN[C@H]1C[C@@H](N)[C@H](O)[C@@H](O[C@@H]2O[C@H](CO)[C@H](O)[C@H]3O[C@@]4(O[C@H]23)O[C@H]([C@H](N)CO)[C@H](O)[C@H](O)[C@H]4O)[C@@H]1O | – | – | – | > 50 µM | –
NCCCCNCCCN | – | – | – | > 50 µM | –
NC[C@@H]1O[C@@H](O[C@H]2[C@H](O)[C@@H](O[C@H]3O[C@H](CO)[C@@H](O)[C@H](N)[C@H]3O)[C@H](N)C[C@@H]2N)[C@@H](O)[C@H](O)[C@H]1O | – | 3.5 | – | 0.95 µM | –
O=C(N[C@H](CO)[C@H](O)c1ccc([N+](=O)[O-])cc1)C(Cl)Cl | – | – | – | > 50 µM | –

Compound | Kill at C50 [1] | Uptake at C50 (Escherichia coli [2]) | LD90 [4] | C50 (Escherichia coli [5]) | further results
4-Amino-N-[5-amino-4-(3-amino-6-aminomethyl-4,5-dihydroxy-tetrahydro-pyran-2-yloxy)-3-(3,4-dihydroxy-5-hydroxymethyl-tetrahydro-furan-2-yloxy)-2-hydroxy-cyclohexyl]-2-hydroxy-butyramide (Butirosin) | – | 4 | – | 0.13 µM | –
NCC[C@H](O)C(=O)N[C@@H]1C[C@H](N)[C@@H](O[C@H]2O[C@H](CN)[C@@H](O)[C@H](O)[C@H]2O)[C@H](O)[C@H]1O[C@H]1O[C@H](CO)[C@@H](O)[C@H](N)[C@H]1O (stereo in doubt) | – | – | – | 0.21 µM | Uptake at C50 (Escherichia coli [7]): 4.7
NCC[C@H](O)C(=O)N[C@@H]1C[C@H](N)[C@@H](O[C@H]2O[C@H](CN)[C@@H](O)[C@H](O)[C@H]2O)[C@H](O)[C@H]1O[C@H]1O[C@H](CO)[C@@H](O)[C@H](N)[C@H]1O (stereo in doubt) [AMIKACIN] | – | – | – | – | Kill at C50 [8]: 76%; LD90 [9]: 0.32 µM
CN[C@@H]1[C@@H](O[C@H]2O[C@H](CO)[C@@H](N)[C@H](O)[C@H]2O)OC2C[C@@H](N)[C@@H](O[C@H]3[C@H](O)[C@@H](O)[C@H](N)C[C@@H]3N)OC2[C@@H]1O (some centres undefined) [APRAMYCIN] | 95% | – | 0.67 µM | 0.87 µM | Uptake at C50 (Escherichia coli [10]): 4
NC[C@H]1O[C@H](O[C@H]2[C@H](O)[C@@H](O[C@H]3O[C@H](CO)[C@@H](O)[C@H](N)[C@H]3O)[C@H](N)C[C@@H]2N)[C@H](N)[C@@H](O)[C@@H]1O [BEKANAMYCIN] | – | 6.8 | 1.1 µM | 0.27 µM | Kill at C50 [11]: 31%
NC[C@@H]1O[C@H](O[C@H]2[C@@H](O)[C@H](O[C@@H]3[C@@H](O)[C@H](N)C[C@H](N)[C@H]3O[C@H]3O[C@H](CN)[C@@H](O)[C@H](O)[C@H]3N)O[C@@H]2CO)[C@H](N)[C@@H](O)[C@@H]1O [FRAMYCETIN] | 82% | 1.6 | 0.46 µM | 0.34 µM | –
CN[C@@H]1[C@@H](O)[C@@H](O[C@@H]2[C@@H](O)[C@H](O[C@H]3O[C@H]([C@@H](C)NC)CC[C@H]3N)[C@@H](N)C[C@H]2N)OC[C@]1(C)O [GENTAMICIN C1] | 85% | – | 0.25 µM | 0.21 µM | Uptake at C50 (Escherichia coli [7]): 5.5
NC[C@H]1O[C@H](O[C@H]2[C@H](O)[C@@H](O[C@H]3O[C@H](CO)[C@@H](O)[C@H](N)[C@H]3O)[C@H](N)C[C@@H]2N)[C@H](O)[C@@H](O)[C@@H]1O [KANAMYCIN A] | 93% | – | 0.85 µM | – | –
NC[C@@H]1O[C@H](O[C@H]2[C@@H](O)[C@H](O[C@@H]3[C@@H](O)[C@H](N)C[C@H](N)[C@H]3O[C@H]3O[C@H](CO)[C@@H](O)C[C@H]3N)O[C@@H]2CO)[C@H](N)[C@@H](O)[C@@H]1O[C@H]1O[C@H](CO)[C@@H](O)[C@H](O)[C@@H]1O [LIVIDOMYCIN] | – | 5.5 | 0.87 µM | 0.18 µM | Kill at C50 [11]: 40%
CCN[C@@H]1C[C@H](N)[C@@H](O[C@H]2OC(CN)=CC[C@H]2N)[C@H](O)[C@H]1O[C@H]1OC[C@](C)(O)[C@H](NC)[C@H]1O [NETILMICIN] | 86% | 5.8 | 0.38 µM | 0.32 µM | –
NC[C@@H]1O[C@H](O[C@H]2[C@@H](O)[C@H](O[C@@H]3[C@@H](O)[C@H](N)C[C@H](N)[C@H]3O[C@H]3O[C@H](CO)[C@@H](O)[C@H](O)[C@H]3N)O[C@@H]2CO)[C@H](N)[C@@H](O)[C@@H]1O [PAROMOMYCIN] | – | 3.9 | 0.78 µM | 0.32 µM | Kill at C50 [11]: 61%
NC[C@H]1O[C@H](O[C@H]2[C@H](O[C@@H]3O[C@H](CO)[C@@H](O)[C@H]3O)[C@@H](O)[C@H](N)C[C@@H]2N)[C@H](N)[C@@H](O)[C@@H]1O [RIBOSTAMYCIN] | 99% | 2.6 | 0.17 µM | 1.2 µM | –
CN[C@@H]1[C@@H](O)[C@@H](O[C@@H]2[C@@H](O)[C@H](O[C@H]3OC(CN)=CC[C@H]3N)[C@@H](N)C[C@H]2N)OC[C@]1(C)O [SISOMICIN] | 77% | 7 | 0.49 µM | 0.31 µM | –
CN[C@@H]1[C@H](O[C@H]2[C@H](O[C@H]3[C@H](O)[C@@H](O)[C@H](N=C(N)N)[C@@H](O)[C@@H]3N=C(N)N)O[C@@H](C)[C@]2(O)C=O)O[C@@H](CO)[C@H](O)[C@H]1O [STREPTOMYCIN] | – | 5.8 | – | 0.34 µM | Kill at C50 [12]: 88%; LD90 [9]: 0.36 µM
NC[C@H]1O[C@H](O[C@H]2[C@H](O)[C@@H](O[C@H]3O[C@H](CO)[C@@H](O)[C@H](N)[C@H]3O)[C@H](N)C[C@@H]2N)[C@H](N)C[C@@H]1O [TOBRAMYCIN] | – | 8.3 | 0.71 µM | – | Kill at C50 [11]: 54%; C50 (Escherichia coli [3]): 0.24 µM
GENTAMICIN [listing 1 of 2 here] | – | – | 0.43 µM | – | Kill at C50 [11]: 72%
GENTAMICIN [listing 2 of 2 here] | – | 7.3 | – | 0.24 µM | –
